Compound activity: PubChem BioAssay, The Scripps Research Institute Molecular Screening Center
OX1R antag-1: blocks the human orexin 1 receptor. CHO/OX1R cells, Fluo-8 calcium fluorescence, orexin A. inhibition, % at 5 µM. 330,000 compounds, 0.43% hits;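 active = inhibition above its plate's threshold, mean inhibition of all tested compounds on the plate plus 3 SD, cut at about 37% in these data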;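 note: 0% = orexin A challenge wells and 100% = SB-334867-A antagonist wells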
Target sequence (O43613 whole entry, looked up): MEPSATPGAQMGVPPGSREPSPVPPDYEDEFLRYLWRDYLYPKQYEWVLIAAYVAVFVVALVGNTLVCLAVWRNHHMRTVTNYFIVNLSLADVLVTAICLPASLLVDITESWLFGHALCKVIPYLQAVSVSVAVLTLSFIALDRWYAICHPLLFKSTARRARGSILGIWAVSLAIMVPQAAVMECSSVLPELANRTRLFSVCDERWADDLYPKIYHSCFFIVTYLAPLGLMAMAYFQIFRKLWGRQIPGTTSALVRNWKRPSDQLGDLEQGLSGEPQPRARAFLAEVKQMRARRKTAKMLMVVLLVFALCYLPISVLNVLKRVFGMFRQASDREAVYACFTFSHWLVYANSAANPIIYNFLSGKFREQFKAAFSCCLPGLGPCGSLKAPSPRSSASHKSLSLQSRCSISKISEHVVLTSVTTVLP
CHO-K1 Ca ag: nonselective activator or artifact in parental CHO-K1 cells; Fluo-8 calcium fluorescence; scaled to maximal ATP response, vehicle zero; activation, % at 3 µM; 360,000 compounds, 0.48% hits; AID 602248; in the data active = activation above about 15%;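 note: untransfected CHO-K1 host cells lacking M1 receptor as counterscreen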
CHO-K1 Ca antag: M1 antagonist counterscreen hit in parental CHO-K1 cells; 360,000 compounds, 0.6% hits; inhibition, % at 3 µM; ATP-induced calcium, Fluo-8 fluorescence; AID 602250;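 active = inhibition above a per-plate cutoff, the plate's mean sample inhibition plus 3 SD, cut at about 24% in these data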;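 note: 0% = DMSO plus EC80 ATP and 100% = DMSO alone without ATP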
M1 PAM parental: M1 PAM counterscreen hit in parental CHO-K1 cells. activation, % at 3 µM. AID 602247. ATP EC20, Fluo-8 calcium fluorescence; 0% at ATP EC20, 100% at ATP max. 360,000 compounds, 0.02% hits;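 active = activation above the run cutoff, the mean activation of all test compounds plus 3 SD, cut at about 40% in these data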;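 note: peak over basal fluorescence ratio in a 140 s read after ATP addition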
CHO parental Ca: counter-screen for OX1R antagonists: effect in parental CHO cells. inhibition, % at 5.6 µM. 330,000 compounds, 0.63% hits. parental CHO-K1, ATP-induced calcium, Fluo-8 fluorescence;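 active = inhibition above that plate's mean sample inhibition plus 3 SD, cut at about 26% in these data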;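 note: 0% = ATP-challenged DMSO wells and 100% = DMSO wells without ATP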
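Assay system – parental CHO cells · Reagent – ATP stimulus · Detection – intracellular calcium via Fluo-8 no-wash fluorescent dye · Evaluation – percent inhibition of ATP-evoked calcium rise, normalized to controls · Controls – ATP wells versus no-ATP DMSO wells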
OX1R antag-2: blocks the human orexin 1 receptor; O43613; 330,000 compounds, 1.8% hits; OX1R-expressing cells, FRET antagonist read-out; inhibition, % at 6.6 µM; in the data active = inhibition mostly above about 38%, no sharp cut-off; inactive = mostly below about 40%;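 note: 0% = agonist challenge alone and 100% = reference antagonist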
Active calls of the source: *; . = no result shown. An excerpt weighted towards active compounds, which were near 2.9% of everything screened.

SMILES	OX1R antag-1	CHO-K1 Ca ag	CHO-K1 Ca antag	M1 PAM parental	CHO parental Ca	OX1R antag-2
O=C(COC(=O)c1ccc(Br)o1)Nc1ncc([N+](=O)[O-])s1	12.1	4.5	9.8	-11.4	12.8	41.2*
CCN1/C(=C\C=C2\C(=O)N(C)C(=S)N2C)Sc2ccccc21	-9.5	0.3	-1.3	14.3	2.7	3.5
O=C(C[n+]1cc2ccccc2c2ccccc21)c1ccccc1	-1.0	1.0	-0.3	6.8	-13.4	56.3*
CCOC(=O)C1CCN(c2ncnc3c2oc2ccc(Cl)cc23)CC1	-26.3	1.4	27.2*	-5.2	-23.1	51.3
CC(C)(C)OC(=O)NCCCCCNC(=O)c1nc[nH]c1C(=O)NCc1ccc(CNC(=O)OC(C)(C)C)cc1	57.7*	15.5*	14.5	-10.6	40.4*	14.8
COc1cccc(-c2cc(C(=O)N3CCN(S(=O)(=O)c4ccc(Br)cc4)CC3)[nH]n2)c1	-21.1	-0.1	1.1	10.9	-8.4	8.3
O=C(/C=C/c1ccc(Cl)c([N+](=O)[O-])c1)NCc1cccnc1	-7.3	0.8	-5.7	1.0	-1.5	53.1
O=C(NCC1CCCO1)c1cc2c([nH]c3ccccc32)c(-c2cccc(Cl)c2)n1 (stereo unspecified)	8.7	4.9	13.6	-18.8	0.6	49.6*
CCOC(=O)C1(CCCc2ccccc2)CCN(C(=O)CSC)CC1	-21.3	1.7	-13.5	3.5	-14.4	9.5
CCc1cccc(NC(=O)C2CCCN(S(=O)(=O)c3cccs3)C2)c1 (stereo unspecified)	6.0	1.6	5.0	-18.3	-25.1	52.1*
CC1CCN(S(=O)(=O)c2ccc3c(c2)N(C)C(=O)CC(=O)N3C)CC1	-4.1	-0.1	-1.9	2.7	1.4	8.9
CC(C)OCCCNC(=O)CCC(=O)NNc1nc2ccccc2c2nc(-c3ccccc3)nn12	18.9	0.8	3.5	3.9	-12.9	65.8*
Cc1ccc(C)c(S(=O)(=O)Nc2ccccc2C(=O)Nc2cc(C)on2)c1	-2.8	9.7	-11.7	-0.6	-12.5	36.1*
N#C/C(=C/c1ccc(N2CCOCC2)o1)c1nc2ccccc2[nH]1	1.5	18.9*	14.6	-10.4	7.7	5.4
Nc1nc(-c2ccc(Cl)cc2)cc(C(F)(F)F)n1	-2.3	0.1	-17.8	-13.5	39.2*	13.9
CCc1cccc(C)c1NS(=O)(=O)Cc1ccccc1	-16.3	0.1	3.5	-12.9	-10.7	10.5
O=S(=O)(c1ccccc1)N1CCC(O)(CN2CCN(c3ccccc3)CC2)CC1	.	0.5	-15.5	0.5	.	.
CCCCC(CC)C(=O)Nc1ncc([N+](=O)[O-])s1 (stereo unspecified)	24.7	8.4	25.8*	-3.4	38.2*	36.4
COc1cc(S(=O)(=O)N2CCN(Cc3ccccc3)CC2)ccc1Br	-23.1	1.5	47.5*	-1.3	-21.1	14.4
COc1cccc(NC(=O)CN(C)C(=O)c2cn(-c3ccccc3)nc2-c2cccs2)c1	8.7	6.0	4.3	-2.4	1.3	51.0*
Cc1nc2c3ccccc3nc(NNC(=O)CCC(=O)NCCC(C)C)n2n1	-4.9	1.2	-8.5	27.1	-6.8	14.0
CC(C)C(NS(=O)(=O)c1cccc2nsnc12)C(=O)NC1CCCCC1 (stereo unspecified)	-0.4	-0.8	-7.1	0.7	-11.0	75.1*
CC(=O)Oc1c(/C=C(\C#N)C(N)=O)[nH]c2ccccc12	.	8.5	27.4*	9.4	.	.
CC(C)C(=O)N(c1cc2sc(=O)oc2c2ccccc12)S(=O)(=O)c1cccs1	67.7*	4.1	-22.1	22.1	87.2*	37.7
O=C(Cc1cccs1)Nn1c(Cc2cccs2)nc2ccccc2c1=O	-6.0	0.1	30.1*	-12.9	-11.2	3.4
CCOC(=O)C1CCN(C(=O)c2ccc3c(c2)OCO3)CC1	-3.3	0.0	3.9	1.2	57.0*	10.3
O=C(N/N=C/c1cc([N+](=O)[O-])c(N2CCOCC2)cc1N1CCOCC1)c1cccnc1	-18.3	21.3*	0.8	16.7	-17.3	40.5
O=C(OCc1cc(=O)oc2cc(O)ccc12)c1cc(S(=O)(=O)N2CCOCC2)ccc1F	-8.4	5.0	-10.9	9.3	17.0	24.5
COc1ccc(C(=O)NCCCNC(=O)c2ccccn2)cc1Br	-18.9	0.4	-1.0	-5.3	5.9	12.5
CCN(CC)c1ccc(-c2c(C#N)c(N)nc(OC)c2C#N)cc1	5.0	4.8	11.8	14.8	36.0*	17.4
